Active and inactive are the calls of the source. The rule behind the calls is not given here.
Legend:
[1] = target: T1, Amyloid-beta precursor protein (Homo sapiens, UniProt P05067); assay: Binding affinity to human amyloid beta (1 to 42) fibril by fluorescence intensity assay
Method in brief: (§1)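 Fibrils grown from human insulin (3 mg/mL, Tris-HCl 50 mM pH 3), E. coli-expressed human α-syn (3 mg/mL, pH 7.4) or Aβ(1–42) (0.5 mg/ml, 1% NH4OH). Fibril level taken as supernatant protein depletion. Plate-reader intensity read at each ligand's maximal excitation/emission wavelengths, dye blanks subtracted. Kd from single-site saturation fit.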

Insulin (Homo sapiens) = Insulin (Homo sapiens) (UniProt P01308); assay: Binding affinity to human insulin monomer by fluorescence intensity assay
Sequence of Insulin (Homo sapiens) (P01308 whole entry): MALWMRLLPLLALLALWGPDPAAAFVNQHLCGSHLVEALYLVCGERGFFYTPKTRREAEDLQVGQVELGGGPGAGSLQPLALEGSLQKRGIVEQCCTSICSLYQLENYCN

[2] = target: T1, Amyloid-beta precursor protein; assay: Binding affinity to human amyloid beta (1 to 42) monomer by fluorescence intensity assay
Homo sapiens [3] = species: Homo sapiens; assay: Binding affinity to human insulin fibril assessed as increase in intrinsic fluorescence intensity at 2.25 uM relative to equimolar monomeric specie
Homo sapiens [4] = species: Homo sapiens; assay: Binding affinity to human […] fibril assessed as intrinsic fluorescence intensity
[5] = target: Alpha-synuclein (Homo sapiens) (UniProt P37840); assay: Binding affinity to human alpha-synuclein fibril by fluorescence intensity assay
[6] = target: T1, Amyloid-beta precursor protein; assay: Binding affinity to human amyloid beta (1 to 42) fibril assessed as increase in intrinsic fluorescence intensity at 2.25 uM relative to equimolar monomeric specie
Homo sapiens [7] = species: Homo sapiens; assay: Binding affinity to human insulin fibril assessed as intrinsic fluorescence intensity
Albumin = Albumin (Bos taurus, UniProt P02769); assay: Binding affinity to bovine serum albumin by fluorescence intensity assay; assay type: ADME; conditions: cattle, isolated protein
Sequence of Albumin (P02769 whole entry): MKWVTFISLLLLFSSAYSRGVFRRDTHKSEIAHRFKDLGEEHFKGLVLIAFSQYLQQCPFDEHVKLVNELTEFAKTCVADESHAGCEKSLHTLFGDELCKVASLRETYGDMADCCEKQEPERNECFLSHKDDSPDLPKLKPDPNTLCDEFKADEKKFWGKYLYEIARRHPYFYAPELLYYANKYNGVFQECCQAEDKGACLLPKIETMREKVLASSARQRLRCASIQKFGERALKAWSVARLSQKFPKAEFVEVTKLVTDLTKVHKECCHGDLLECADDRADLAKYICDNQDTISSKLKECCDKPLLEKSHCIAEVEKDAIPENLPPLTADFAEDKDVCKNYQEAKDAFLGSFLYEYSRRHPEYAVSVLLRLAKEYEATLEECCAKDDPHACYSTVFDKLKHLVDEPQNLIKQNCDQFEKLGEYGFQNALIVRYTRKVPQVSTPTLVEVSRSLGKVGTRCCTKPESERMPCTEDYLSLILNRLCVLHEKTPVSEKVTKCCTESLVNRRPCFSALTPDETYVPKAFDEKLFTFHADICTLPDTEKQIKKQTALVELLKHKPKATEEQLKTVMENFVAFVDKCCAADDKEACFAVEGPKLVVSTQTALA
Method in brief: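 BSA titrated with increasing ligand concentrations in 50 mM Tris-HCl pH 7.4, in the same way as the fibril assays. Intrinsic fluorescence intensity was read on a plate reader with dye-blank background subtracted. Kd came from a single-site saturation curve fit.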

[8] = target: Alpha-synuclein (Homo sapiens) (UniProt P37840); assay: Binding affinity to human alpha-synuclein monomer expressed in Escherichia coli BL21 by fluorescence intensity assay
[9] = Binding affinity to human insulin fibril by fluorescence intensity assay
Method in brief: as §1, with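 “depletion. Fixed fibrils (3.5–11.35) titrated with ligand (DMSO stock diluted into 50 mM Tris-HCl pH 7.4).” for “depletion.”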

[10] = target: T1, Amyloid-beta precursor protein; assay: Binding affinity to human amyloid beta (1 to 42) fibril assessed as intrinsic fluorescence intensity
Homo sapiens [11] = species: Homo sapiens; assay: Binding affinity to human […] fibril assessed as increase in intrinsic fluorescence intensity at 2.25 uM relative to equimolar monomeric specie

T1 sequence (P05067 whole entry): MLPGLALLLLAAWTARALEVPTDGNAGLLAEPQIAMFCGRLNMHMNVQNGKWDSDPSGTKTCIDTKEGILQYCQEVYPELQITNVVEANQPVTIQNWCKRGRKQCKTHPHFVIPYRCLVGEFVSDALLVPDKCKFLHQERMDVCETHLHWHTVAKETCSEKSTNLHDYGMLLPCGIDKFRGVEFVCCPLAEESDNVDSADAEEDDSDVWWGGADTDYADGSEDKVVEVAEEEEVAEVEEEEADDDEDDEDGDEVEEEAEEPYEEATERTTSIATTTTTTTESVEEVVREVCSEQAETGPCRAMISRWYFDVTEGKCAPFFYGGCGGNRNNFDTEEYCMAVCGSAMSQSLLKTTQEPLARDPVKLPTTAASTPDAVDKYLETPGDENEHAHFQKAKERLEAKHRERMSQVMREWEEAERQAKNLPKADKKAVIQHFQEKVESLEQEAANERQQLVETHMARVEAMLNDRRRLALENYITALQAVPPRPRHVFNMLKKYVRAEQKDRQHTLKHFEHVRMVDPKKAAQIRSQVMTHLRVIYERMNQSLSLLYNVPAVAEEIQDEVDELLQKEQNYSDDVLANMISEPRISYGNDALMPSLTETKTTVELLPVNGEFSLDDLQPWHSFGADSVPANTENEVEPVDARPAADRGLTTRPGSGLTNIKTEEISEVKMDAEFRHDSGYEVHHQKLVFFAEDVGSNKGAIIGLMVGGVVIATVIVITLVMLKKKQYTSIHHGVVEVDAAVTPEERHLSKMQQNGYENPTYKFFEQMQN

SMILES | Kd [1] [µM⁻¹] | Activity (Insulin (Homo sapiens)) | Activity [2] | fold change (FC) (Homo sapiens [3]) | Activity (Homo sapiens [4]) | Kd [5] [µM⁻¹] | fold change (FC) [6] | Activity (Homo sapiens [7]) | Activity (Albumin) | Activity [8] | Kd [9] [µM⁻¹] | Activity [10] | fold change (FC) (Homo sapiens [11])
CN(CCF)c1ccc(/C=C/c2nc3ccccc3o2)cc1 | 4.48 | inactive | inactive | 1.98 | Active | 3.24 | 2.69 | Active | Not Active | inactive | 2.28 | Active | 1.98
CN(CCF)c1ccc(/C=C\c2nc3ccccc3o2)cc1 | 5.99 | inactive | inactive | 1.6 | Active | 7.43 | 1.28 | Active | Not Active | inactive | 3.24 | Active | 1.63
CN(CCF)c1ccc(/C=C\c2nc3ccccc3[nH]2)cc1 | – | inactive | inactive | – | Active | – | – | Active | Not Active | inactive | – | Active | –
CN(CCF)c1ccc(/C=C/c2nc3ccccc3s2)cc1 | 10.67 | inactive | inactive | 3.3 | Active | 1.38 | 7.41 | Active | Not Active | inactive | 1.79 | Active | 4.48
CN(CCF)c1ccc(/C=C/c2nc3ccccc3[nH]2)cc1 | 3.63 | inactive | inactive | 2.49 | Active | 3.31 | 2.71 | Active | Not Active | inactive | 1.54 | Active | 4.5
CN(CCF)c1ccc(/C=C\c2nc3ccccc3n2C)cc1 | 3.52 | inactive | inactive | 2.84 | Active | 1.85 | 5.9 | Active | Not Active | inactive | 3.86 | Active | 2.84
CN(CCF)c1ccc(/C=C/c2nc3ccccc3n2C)cc1 | 5.19 | inactive | inactive | 3.63 | Active | 1.81 | 5.17 | Active | Not Active | inactive | 1.22 | Active | 2.23
Cc1ccc2c(c1)sc(-c1ccc(N(C)C)cc1)[n+]2C.[Cl-] [THIOFLAVIN T] | – | – | – | – | – | – | – | – | – | – | 2.54 | – | –
CN(CCF)c1ccc(/C=C\c2nc3ccccc3s2)cc1 | 23.96 | inactive | inactive | 2.98 | Active | 7.35 | 11.3 | Active | Not Active | inactive | 8.59 | Active | 9.48

Source: ChEMBL document CHEMBL1926592, “Synthesis and in vitro evaluation of fluorinated styryl benzazoles as amyloid-probes” (Bioorg Med Chem, 2011)
